Assay results as given in ChEMBL document CHEMBL1155379, “Effect of 3'-end capping of aptamer with various 2',4'-bridged nucleotides: Enzymatic post-modification toward a practical use of polyclonal aptamers” (Bioorg Med Chem Lett, 2010).
pKd: −log10 of the molar value.

Assays:
[1] = Chemical stability in presence of snake venom phosphodiesterase 1 assessed as oligonucleotide degradation after 120 mins by PAGE; type: physicochemical; settings: 2 h
[2] = Chemical stability in presence of 80% (v/v) human serum assessed as intact compound remaining after 8 hrs by PAGE; type: physicochemical; settings: read-out: Stability
Outline: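 Aptamer incubated in 80% v/v human serum at 37 °C for 8 h; intact full-length aptamer remaining quantified.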

Prothrombin = Prothrombin (Homo sapiens, UniProt P00734); test: Binding affinity to human thrombin after 30 mins by non-equilibrium capillary electrophoresis
Outline: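 Capillary electrophoresis of aptamer–thrombin mixtures: aptamer 1 nM with thrombin 4 nM in 20 mM Tris-HCl (1 mM MgCl2) pH 7.4 sample buffer; running buffer 100 mM sodium borate pH 8.35; separation +12 kV, injection 0.5 psi × 7.8 s. Kd derived from binding saturation curves over varied thrombin concentrations.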

Row | SMILES | Stability [1] | remaining at 8 h [2] [%] | pKd (Prothrombin)
1 | C=C1NC(=O)C(C)=CN1[C@H]1C[C@H](OP(=O)(O)OC[C@H]2O[C@@H](n3cnc4c(=O)[nH]c(N)nc43)[C@H](O)[C@@H]2OP(=O)(O)OC[C@H]2O[C@@H](n3cnc4c(N)ncnc43)[C@H](O)[C@@H]2OP(=O)(O)OC[C@H]2O[C@@H](n3ccc(N)nc3=O)[C@H](O)[C@@H]2OP(=O)(O)OC[C@H]2O[C@@H](n3cc(C)c(=O)[nH]c3=O)C[C@@H]2O)[C@@H](COP(=O)(O)O[C@H]2[C@@H](O)[C@H](n3cnc4c(=O)[nH]c(N)nc43)O[C@@H]2COP(=O)(O)O[C@H]2[C@@H](O)[C@H](n3cnc4c(=O)[nH]c(N)nc43)O[C@@H]2COP(=O)(O)O[C@H]2[C@@H](O)[C@H](n3cnc4c(=O)[nH]c(N)nc43)O[C@@H]2COP(=O)(O)O[C@H]2[C@@H](O)[C@H](n3cnc4c(=O)[nH]c(N)nc43)O[C@@H]2COP(=O)(O)O[C@H]2C[C@H](n3cc(C)c(=O)[nH]c3=O)O[C@@H]2COP(=O)(O)O[C@H]2C[C@H](n3cc(C)c(=O)[nH]c3=O)O[C@@H]2COP(=O)(O)O[C@H]2[C@@H](O)[C@H](n3cnc4c(=O)[nH]c(N)nc43)O[C@@H]2COP(=O)(O)O[C@H]2[C@@H](O)[C@H](n3cnc4c(=O)[nH]c(N)nc43)O[C@@H]2COP(=O)(O)O[C@H]2[C@@H](O)[C@H](n3cnc4c(N)ncnc43)O[C@@H]2COP(=O)(O)O[C@H]2[C@@H](O)[C@H](n3ccc(N)nc3=O)O[C@@H]2COP(=O)(O)O[C@H]2[C@@H](O)[C@H](n3cnc4c(=O)[nH]c(N)nc43)O[C@@H]2COP(=O)(O)O[C@H]2[C@@H](O)[C@H](n3cnc4c(=O)[nH]c(N)nc43)O[C@@H]2COP(=O)(O)O[C@H]2[C@@H](O)[C@H](n3cnc4c(=O)[nH]c(N)nc43)O[C@@H]2COP(=O)(O)O[C@H]2[C@@H](O)[C@H](n3cnc4c(N)ncnc43)O[C@@H]2COP(=O)(O)O[C@H]2C[C@H](n3cc(C)c(=O)[nH]c3=O)O[C@@H]2COP(=O)(O)O[C@H]2[C@@H](O)[C@H](n3cnc4c(=O)[nH]c(N)nc43)O[C@@H]2COP(=O)(O)O[C@H]2[C@@H](O)[C@H](n3cnc4c(=O)[nH]c(N)nc43)O[C@@H]2COP(=O)(O)O[C@H]2C[C@H](n3cc(C)c(=O)[nH]c3=O)O[C@@H]2COP(=O)(O)O[C@H]2[C@@H](O)[C@H](n3cnc4c(=O)[nH]c(N)nc43)O[C@@H]2COP(=O)(O)O[C@H]2[C@@H](O)[C@H](n3ccc(N)nc3=O)O[C@@H]2COP(=O)(O)O[C@H]2[C@@H](O)[C@H](n3ccc(N)nc3=O)O[C@@H]2COP(=O)(O)O[C@H]2C[C@H](n3cc(C)c(=O)[nH]c3=O)O[C@@H]2COP(=O)(O)O[C@H]2[C@@H](O)[C@H](n3cnc4c(=O)[nH]c(N)nc43)O[C@@H]2COP(=O)(O)O[C@H]2[C@@H](O)[C@H](n3cnc4c(N)ncnc43)O[C@@H]2COc2ccc3c(c2)Oc2cc(O)ccc2C32OC(=O)c3ccccc32)O1 (some centres not stated) | Unstable | 0 | 9.60
2 | C=C1NC(=O)C(C)=CN1[C@H]1C[C@H](OP(=O)(O)OC[C@H]2O[C@@H](n3cnc4c(=O)[nH]c(N)nc43)[C@H](O)[C@@H]2OP(=O)(O)OC[C@H]2O[C@@H](n3cnc4c(N)ncnc43)[C@H](O)[C@@H]2OP(=O)(O)OC[C@H]2O[C@@H](n3ccc(N)nc3=O)[C@H](O)[C@@H]2OP(=O)(O)OC[C@H]2O[C@@H](n3cc(C)c(=O)[nH]c3=O)C[C@@H]2OP(=O)(O)OC[C@@]23CO[C@@H]([C@H](n4cc(C)c(=O)[nH]c4=O)O2)[C@@H]3O)[C@@H](COP(=O)(O)O[C@H]2[C@@H](O)[C@H](n3cnc4c(=O)[nH]c(N)nc43)O[C@@H]2COP(=O)(O)O[C@H]2[C@@H](O)[C@H](n3cnc4c(=O)[nH]c(N)nc43)O[C@@H]2COP(=O)(O)O[C@H]2[C@@H](O)[C@H](n3cnc4c(=O)[nH]c(N)nc43)O[C@@H]2COP(=O)(O)O[C@H]2[C@@H](O)[C@H](n3cnc4c(=O)[nH]c(N)nc43)O[C@@H]2COP(=O)(O)O[C@H]2C[C@H](n3cc(C)c(=O)[nH]c3=O)O[C@@H]2COP(=O)(O)O[C@H]2C[C@H](n3cc(C)c(=O)[nH]c3=O)O[C@@H]2COP(=O)(O)O[C@H]2[C@@H](O)[C@H](n3cnc4c(=O)[nH]c(N)nc43)O[C@@H]2COP(=O)(O)O[C@H]2[C@@H](O)[C@H](n3cnc4c(=O)[nH]c(N)nc43)O[C@@H]2COP(=O)(O)O[C@H]2[C@@H](O)[C@H](n3cnc4c(N)ncnc43)O[C@@H]2COP(=O)(O)O[C@H]2[C@@H](O)[C@H](n3ccc(N)nc3=O)O[C@@H]2COP(=O)(O)O[C@H]2[C@@H](O)[C@H](n3cnc4c(=O)[nH]c(N)nc43)O[C@@H]2COP(=O)(O)O[C@H]2[C@@H](O)[C@H](n3cnc4c(=O)[nH]c(N)nc43)O[C@@H]2COP(=O)(O)O[C@H]2[C@@H](O)[C@H](n3cnc4c(=O)[nH]c(N)nc43)O[C@@H]2COP(=O)(O)O[C@H]2[C@@H](O)[C@H](n3cnc4c(N)ncnc43)O[C@@H]2COP(=O)(O)O[C@H]2C[C@H](n3cc(C)c(=O)[nH]c3=O)O[C@@H]2COP(=O)(O)O[C@H]2[C@@H](O)[C@H](n3cnc4c(=O)[nH]c(N)nc43)O[C@@H]2COP(=O)(O)O[C@H]2[C@@H](O)[C@H](n3cnc4c(=O)[nH]c(N)nc43)O[C@@H]2COP(=O)(O)O[C@H]2C[C@H](n3cc(C)c(=O)[nH]c3=O)O[C@@H]2COP(=O)(O)O[C@H]2[C@@H](O)[C@H](n3cnc4c(=O)[nH]c(N)nc43)O[C@@H]2COP(=O)(O)O[C@H]2[C@@H](O)[C@H](n3ccc(N)nc3=O)O[C@@H]2COP(=O)(O)O[C@H]2[C@@H](O)[C@H](n3ccc(N)nc3=O)O[C@@H]2COP(=O)(O)O[C@H]2C[C@H](n3cc(C)c(=O)[nH]c3=O)O[C@@H]2COP(=O)(O)O[C@H]2[C@@H](O)[C@H](n3cnc4c(=O)[nH]c(N)nc43)O[C@@H]2COP(=O)(O)O[C@H]2[C@@H](O)[C@H](n3cnc4c(N)ncnc43)O[C@@H]2COc2ccc3c(c2)Oc2cc(O)ccc2C32OC(=O)c3ccccc32)O1 (some centres not stated) | Stable |  | 9.74
3 | C=C1NC(=O)C(C)=CN1[C@H]1C[C@H](OP(=O)(O)OC[C@H]2O[C@@H](n3cnc4c(=O)[nH]c(N)nc43)[C@H](O)[C@@H]2OP(=O)(O)OC[C@H]2O[C@@H](n3cnc4c(N)ncnc43)[C@H](O)[C@@H]2OP(=O)(O)OC[C@H]2O[C@@H](n3ccc(N)nc3=O)[C@H](O)[C@@H]2OP(=O)(O)OC[C@H]2O[C@@H](n3cc(C)c(=O)[nH]c3=O)C[C@@H]2OP(=O)(O)OC[C@@]23COCO[C@@H]([C@H](n4cc(C)c(=O)[nH]c4=O)O2)[C@@H]3O)[C@@H](COP(=O)(O)O[C@H]2[C@@H](O)[C@H](n3cnc4c(=O)[nH]c(N)nc43)O[C@@H]2COP(=O)(O)O[C@H]2[C@@H](O)[C@H](n3cnc4c(=O)[nH]c(N)nc43)O[C@@H]2COP(=O)(O)O[C@H]2[C@@H](O)[C@H](n3cnc4c(=O)[nH]c(N)nc43)O[C@@H]2COP(=O)(O)O[C@H]2[C@@H](O)[C@H](n3cnc4c(=O)[nH]c(N)nc43)O[C@@H]2COP(=O)(O)O[C@H]2C[C@H](n3cc(C)c(=O)[nH]c3=O)O[C@@H]2COP(=O)(O)O[C@H]2C[C@H](n3cc(C)c(=O)[nH]c3=O)O[C@@H]2COP(=O)(O)O[C@H]2[C@@H](O)[C@H](n3cnc4c(=O)[nH]c(N)nc43)O[C@@H]2COP(=O)(O)O[C@H]2[C@@H](O)[C@H](n3cnc4c(=O)[nH]c(N)nc43)O[C@@H]2COP(=O)(O)O[C@H]2[C@@H](O)[C@H](n3cnc4c(N)ncnc43)O[C@@H]2COP(=O)(O)O[C@H]2[C@@H](O)[C@H](n3ccc(N)nc3=O)O[C@@H]2COP(=O)(O)O[C@H]2[C@@H](O)[C@H](n3cnc4c(=O)[nH]c(N)nc43)O[C@@H]2COP(=O)(O)O[C@H]2[C@@H](O)[C@H](n3cnc4c(=O)[nH]c(N)nc43)O[C@@H]2COP(=O)(O)O[C@H]2[C@@H](O)[C@H](n3cnc4c(=O)[nH]c(N)nc43)O[C@@H]2COP(=O)(O)O[C@H]2[C@@H](O)[C@H](n3cnc4c(N)ncnc43)O[C@@H]2COP(=O)(O)O[C@H]2C[C@H](n3cc(C)c(=O)[nH]c3=O)O[C@@H]2COP(=O)(O)O[C@H]2[C@@H](O)[C@H](n3cnc4c(=O)[nH]c(N)nc43)O[C@@H]2COP(=O)(O)O[C@H]2[C@@H](O)[C@H](n3cnc4c(=O)[nH]c(N)nc43)O[C@@H]2COP(=O)(O)O[C@H]2C[C@H](n3cc(C)c(=O)[nH]c3=O)O[C@@H]2COP(=O)(O)O[C@H]2[C@@H](O)[C@H](n3cnc4c(=O)[nH]c(N)nc43)O[C@@H]2COP(=O)(O)O[C@H]2[C@@H](O)[C@H](n3ccc(N)nc3=O)O[C@@H]2COP(=O)(O)O[C@H]2[C@@H](O)[C@H](n3ccc(N)nc3=O)O[C@@H]2COP(=O)(O)O[C@H]2C[C@H](n3cc(C)c(=O)[nH]c3=O)O[C@@H]2COP(=O)(O)O[C@H]2[C@@H](O)[C@H](n3cnc4c(=O)[nH]c(N)nc43)O[C@@H]2COP(=O)(O)O[C@H]2[C@@H](O)[C@H](n3cnc4c(N)ncnc43)O[C@@H]2COc2ccc3c(c2)Oc2cc(O)ccc2C32OC(=O)c3ccccc32)O1 (some centres not stated) | Stable |  | 9.57
